Screens (PubChem)
T cell HTS – modulators of CD8 T cell-vesicle binding, primary screen, mouse 2C CD8+ T cells, flow cytometry; 2C CD8+ T cell-vesicle binding; active compounds read low; response (vesicle binding), % at 7 µM; 330,000 tested, 0.068% active; AID 2052, 2009;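 active means response, share of CD8 T cells binding vesicles, and their 90th percentile fluorescence all below set limits, cut at about 80% in these data, passing the limit was not always enough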;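 further: values below 100% mean blocked vesicle binding to the CD8+ T cells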
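Test system: purified 2C TCR transgenic mouse naive CD8+ T cells. Probe or stimulus: QL9-peptide-loaded Drosophila micro-vesicles bearing Ld, ICAM-1 and B7-1. Incubation: binding step 1.5 h, 37 °C, antibody labelling 20 min, ice. Measured by: flow cytometry of vesicle-bound cells.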
Beta2AR agonist – beta2AR agonists driving receptor internalization, primary screen, cell-based, FAP fluorogen, flow cytometry; 340,000 tested, 0.43% active; Am2.2-beta2AR cells; Beta-2 adrenergic receptor (Homo sapiens), P07550; response, % (test concentration not listed);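 active means response above a set limit, near 3 SD of response in nonfluorescent compounds, cut at about 42% in these data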
Target sequence (P07550 whole entry, looked up): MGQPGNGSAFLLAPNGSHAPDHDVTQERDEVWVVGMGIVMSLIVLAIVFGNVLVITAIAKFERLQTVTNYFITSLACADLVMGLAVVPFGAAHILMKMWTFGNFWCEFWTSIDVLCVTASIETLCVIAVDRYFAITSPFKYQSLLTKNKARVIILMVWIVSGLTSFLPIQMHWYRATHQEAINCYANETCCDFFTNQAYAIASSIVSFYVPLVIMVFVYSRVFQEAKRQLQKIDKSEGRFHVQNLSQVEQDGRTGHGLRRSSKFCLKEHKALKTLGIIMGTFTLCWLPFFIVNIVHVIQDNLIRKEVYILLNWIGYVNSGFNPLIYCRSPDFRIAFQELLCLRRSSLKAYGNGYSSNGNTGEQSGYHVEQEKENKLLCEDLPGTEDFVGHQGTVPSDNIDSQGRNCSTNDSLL
MPTP block – mitochondrial permeability transition pore inhibitors, primary screen, biochemical, isolated mouse mitochondria, absorbance. Ca2+ swelling absorbance, 30 min. inhibition, % at 10 µM. 360,000 tested, 1.4% active;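 active means inhibition of 50% or more, scaled per plate between neutral and stimulator controls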
rCAG binder – binders of r(CAG) RNA repeats, primary screen, biochemical, fluorescence. inhibition, % at 3 µM. 370,000 tested, 1.3% active. r(CAG) RNA repeat, TO-PRO-1 dye displacement fluorescence;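 active means inhibition above the plate cutoff, the mean of all test compounds on that plate plus 3 SD, cut at about 35% in these data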;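 further: higher means more dye released from RNA so lower well fluorescence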
Exocytosis inh – LAMP-1 surface exposure blockers, TALL-104 cells – cell-based, flow cytometry, MLPCN library, primary screen; TALL-104 LAMP-1 surface exposure; cells stimulated with thapsigargin and PMA; inhibition, % at 10 µM; 360,000 tested, 0.66% active; AID 651702, 2012;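 active means inhibition above about 55%, limit read from the data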
V-ATPase pHluor – regulators of yeast V-ATPase proton pumping, primary screen, pHLuorin cytosolic pH fluorescence. response, % at 10 µM. AID 504577, 2011. S. cerevisiae. 350,000 tested, 0.37% active; in the data active means response mostly above about 7.3%, no sharp cut-off; inactive means mostly below about 5.4%; further: actives read high
Rh123 counter – fluorescence retest of MPTP screen hits in isolated mitochondria, single concentration | inhibition, % at 10 µM | membrane potential, Rhodamine 123 fluorescence | 5,000 tested, 78% active | shares compounds with MPTP block; in the data active means inhibition above about 22%
MPTP swell DR – mitochondrial permeability transition pore inhibitors, dose response, biochemical, absorbance, uHTS hits | shares compounds with MPTP block | isolated mitochondria swelling | IC50, µM | 780 tested, 58% active | AID 651561, 2012; in the data active means IC50 below about 20 µM
MPTP counter DR – fluorescent counter-screen in isolated mitochondria, dose response, counter-screen for MPTP inhibitor project, biochemical, fluorescence, uHTS hits; isolated mitochondria counterscreen, fluorescence read-out; IC50, µM; shares compounds with MPTP block; 780 tested, 49% active; in the data active means IC50 below about 80 µM
Each line names hits and unclear results; the compound was inactive in the other large screens (follow-up assays come after a bar, where shown). Only some compounds are listed: those with a hit (about 3.8% of all), similar ones and a draw of the others.

CC(C)(C)c1ccc(-c2nnc(SCCC#N)n2C2CCCC2)cc1	MPTP block 69 | Rh123 counter inactive | MPTP swell DR inactive | MPTP counter DR 23
O=C(CCCN1C(=O)/C(=C/c2cccs2)SC1=S)Nc1cccc(C(=O)O)c1	none
O=[N+]([O-])c1cc(C(F)(F)F)cc([N+](=O)[O-])c1NCCNC(=S)Nc1cccc(F)c1	MPTP block 90 | Rh123 counter 78
COCCCN(C(=S)Nc1cc(Cl)cc(Cl)c1)C(C)c1ccccn1 (configuration not stated)	MPTP block 91 | Rh123 counter 87
COc1cc(-c2nc(-c3ccccc3)c(-c3ccc(F)cc3)[nH]2)cc2c1OCO2	MPTP block 89 | Rh123 counter 63
Cc1cc(C)cc(NC(=O)C2CCN(S(=O)(=O)c3ccc4c(c3)NC(=O)C(C)S4)CC2)c1 (configuration not stated)	none
Cc1ccc(NC(=O)c2ccccc2-c2ccccc2C(=O)O)cc1C	none
C(#CC1=CCCCC1)CNCc1ccccc1	none (no result: T cell HTS, Beta2AR agonist, MPTP block, Exocytosis inh, V-ATPase pHluor)
Cc1ccc(NC(=O)CC(O)(C(F)(F)F)C(F)(F)F)c(Br)c1	MPTP block 53 | Rh123 counter 79
Fc1cccc2sc(Nc3nc4ccccc4s3)nc12	none
CCCC[C@H](CCCc1ccc(F)cc1)CCC(=O)N(c1ccccc1)c1ccccc1	none (no result: T cell HTS, Beta2AR agonist, MPTP block, Exocytosis inh, V-ATPase pHluor)
COc1cc(NC(=S)NCCC(c2ccccc2)c2ccccc2)cc(OC)c1	MPTP block 78 | Rh123 counter 92
Cc1cccc(OC(=O)Nc2ccc(C(=O)O)c(O)c2)c1	none (no result: T cell HTS, Beta2AR agonist)
O=C(c1cc(COc2ccc(F)cc2Cl)on1)N1CCC(OCc2cccnc2)CC1	MPTP block 68 | Rh123 counter 23
CCn1c(C)cc(/C=C2/SC(=S)NC2=O)c1C	none
O=C(c1cc(COc2cccc(C(F)(F)F)c2)on1)N1CCC(Oc2cccnc2)CC1	MPTP block 60 | Rh123 counter 83
CCn1ccc(C(=O)NCc2ccc3c(c2)OCO3)n1	none
C/C=C/c1ccc([C@H]2[C@@H](CN(CC(C)C)S(=O)(=O)c3ccccc3[N+](=O)[O-])N(C(=O)Nc3cccc(OC)c3)[C@H]2CO)cc1	none (no result: T cell HTS, Beta2AR agonist, MPTP block, Exocytosis inh, V-ATPase pHluor)
COc1ccc(CN2CCN(c3nc4ccccc4s3)CC2)cc1	none (no result: T cell HTS)
CCC(C)c1ccc(O)c(NC(=O)c2cncc(Br)c2)c1 (configuration not stated)	MPTP block 77 | Rh123 counter 64
C=CCc1cccc(/C=N/NC(=O)CCCNc2ccc(C)cc2)c1O	MPTP block 54 | Rh123 counter 30
CC1CCN(S(=O)(=O)c2nnc(NC(=O)c3cccc([N+](=O)[O-])c3)s2)CC1	MPTP block 82 (no result: rCAG binder) | Rh123 counter 42
Oc1ccc(Cl)cc1-c1cc(-c2ccccc2Cl)[nH]n1	MPTP block 61 | Rh123 counter 67
Cc1ccccc1C(=O)N/N=C/c1ccc([N+](=O)[O-])s1	none
Clc1ccc2c(c1)C(N1CCNCC1)Cc1ccccc1S2 (configuration not stated)	MPTP block 83, Exocytosis inh 73 (no result: rCAG binder) | Rh123 counter inactive
O=C(Nc1nnc(S(=O)(=O)N2CCCC2)s1)c1cccc([N+](=O)[O-])c1	none (no result: rCAG binder)
Cc1nc2ccc(NS(=O)(=O)c3cccc([N+](=O)[O-])c3)cc2s1	MPTP block 55 | Rh123 counter 72
O=C(OCc1cn(Cc2ccc(F)cc2F)nn1)N1CCOCC1	none (no result: T cell HTS, Beta2AR agonist, MPTP block, Exocytosis inh, V-ATPase pHluor)
CCc1cc(=S)n2c([nH]c3ccccc32)c1C#N	MPTP block 100.6 (no result: rCAG binder) | Rh123 counter 68.5
